# Source: PubChem (several laboratories)
# Compounds with a hit are over-represented: about 5.5% of the library has one in this group of screens.
# HSV augment – HSV replication enhancement. HSV replication augmentation in cells, fold increase. maximum fold increase. actives 0.005% (n = 220,000). AID 1956; in the data active = maximum fold increase above about 1.5; tested in PC3 cells
# STAT3 act – increases IL-6 driven STAT3 reporter signal; U3A cells, IL-6 STAT3-luciferase reporter, luminescence; 100% = signal with IL-6 EC80 alone; activation (% of control), % at 5.6 µM; actives 0.91% (n = 190,000); AID 871;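 active = activation above the screen-wide mean of compound activation plus 3 SD, cut at about 130% in these data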;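 also: 0% = background luminescence of wells with medium and substrate only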
#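 Detection: reporter luminescence signal / Assay system: STAT1-lacking human U3A cells, STAT3 luciferase reporter / Incubation: compound pre-incubation 1 h before IL-6, then 6 h stimulation at 37 °C / Control set: IL-6-only high control / Read-out: % activation relative to IL-6 control / Probe or stimulus: Interleukin-6, 33 ng/mL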
# STAT1 blocker – inhibitors of IFN-gamma induced STAT1 signaling; NIH 3T3 STAT1-luciferase reporter, luminescence; inhibition, % at 5.5 µM; AID 920; actives 0.35% (n = 200,000);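 active = inhibition above a set limit, the mean inhibition across all tested compounds plus 3 SD, cut at about 34% in these data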;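 also: 0% = IFN-gamma with DMSO and 100% = IFN-gamma with 300 µM nifuroxazide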
# STAT3 blocker – reduces IL-6 driven STAT3 reporter signal; U3A cells, IL-6 STAT3-luciferase reporter, luminescence; host cell line lacks STAT1; inhibition, % at 5.5 µM; actives 0.89% (n = 190,000); AID 862;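 active = inhibition above the mean inhibition across all screened compounds plus 3 SD, cut at about 44% in these data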;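 also: 0% = DMSO only wells and 100% = 100 µM nifuroxazide control wells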
# KCC2 mod – modulators of human KCC2 chloride dependent transport | Q9H2X9 | KCC2 cells, thallium flux FluoZin-2 fluorescence | B-score of Tl+ flux slope (higher = more flux/activation; lower = inhibition) at 10 µM | actives 2.2% (n = 190,000) | AID 1456;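 active = thallium flux slope and its plate-corrected score both differing from the plate sample mean at a set confidence after two filtering rounds, in either direction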;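 also: slope of fluorescence scaled to starting intensity during 10 to 20 s after thallium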
# Target sequence (Q9H2X9 whole entry, looked up): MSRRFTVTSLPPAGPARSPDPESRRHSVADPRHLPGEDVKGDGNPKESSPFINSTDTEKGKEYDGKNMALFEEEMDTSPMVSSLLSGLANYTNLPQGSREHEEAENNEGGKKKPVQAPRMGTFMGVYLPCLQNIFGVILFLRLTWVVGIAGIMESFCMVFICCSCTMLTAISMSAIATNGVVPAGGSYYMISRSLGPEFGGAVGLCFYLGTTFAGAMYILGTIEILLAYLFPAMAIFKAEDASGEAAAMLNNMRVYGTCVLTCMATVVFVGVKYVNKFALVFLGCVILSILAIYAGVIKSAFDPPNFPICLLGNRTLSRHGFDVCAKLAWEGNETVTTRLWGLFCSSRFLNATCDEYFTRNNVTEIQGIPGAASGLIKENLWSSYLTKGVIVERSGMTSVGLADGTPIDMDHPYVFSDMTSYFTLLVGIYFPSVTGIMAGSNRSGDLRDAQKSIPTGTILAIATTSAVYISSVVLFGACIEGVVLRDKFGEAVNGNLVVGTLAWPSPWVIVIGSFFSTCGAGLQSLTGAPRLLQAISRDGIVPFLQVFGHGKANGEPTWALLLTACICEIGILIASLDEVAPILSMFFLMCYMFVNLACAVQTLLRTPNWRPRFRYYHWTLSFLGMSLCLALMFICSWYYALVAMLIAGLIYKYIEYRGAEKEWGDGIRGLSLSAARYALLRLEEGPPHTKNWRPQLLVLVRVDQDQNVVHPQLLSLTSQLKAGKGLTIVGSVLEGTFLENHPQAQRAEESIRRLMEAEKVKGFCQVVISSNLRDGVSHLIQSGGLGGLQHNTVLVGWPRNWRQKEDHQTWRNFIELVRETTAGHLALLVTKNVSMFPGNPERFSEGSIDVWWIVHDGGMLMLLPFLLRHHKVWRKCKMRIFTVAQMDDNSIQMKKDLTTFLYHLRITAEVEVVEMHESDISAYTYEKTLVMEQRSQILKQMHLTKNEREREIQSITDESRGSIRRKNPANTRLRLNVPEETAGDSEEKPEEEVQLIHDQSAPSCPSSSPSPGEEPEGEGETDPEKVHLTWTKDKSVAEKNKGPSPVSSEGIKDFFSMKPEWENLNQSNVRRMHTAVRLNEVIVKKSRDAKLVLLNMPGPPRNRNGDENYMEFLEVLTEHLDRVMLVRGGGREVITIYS
# STAT1 act – activators of IFN-gamma induced STAT1 signaling | NIH 3T3 STAT1-luciferase reporter, luminescence; 100% = IFN-gamma alone, no compound | activation (% of control), % at 5.5 µM | actives 2.6% (n = 200,000);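 active = activation above the screen-wide mean activation plus 3 SD, cut at about 130% in these data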;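 also: raw ratio to IFN-gamma control signal so 100% means no change and 0% no light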
# Active calls of the source: *; i = inactive; . = not tested or not shown.
SMILES,HSV augment,STAT3 act,STAT1 blocker,STAT3 blocker,KCC2 mod,STAT1 act
Clc1ccc(CSc2nnnn2-c2ccc3c(c2)OCO3)c(Cl)c1,i,101,8,0,-1.6,93
O=C(NCc1ccco1)c1ccc2c(c1)C(=O)N(Cc1ccccc1)C2=O,i,99,7,2,.,94
CSc1ccccc1-c1nnc(-c2ccccc2)o1,i,121,-49,-20,.,144*
Cc1cc(C(=O)NCCc2ccccc2)ccc1[N+](=O)[O-],i,106,-38,-2,.,134*
CC(=O)c1ccc(OC(=O)c2cc3ccccc3oc2=O)cc1,i,101,4,8,-0.47,97
CC(C)NC(=O)CSc1c2c(nc3ccccc13)CCCC2,i,106,8,-6,-1.2,91
CCOC(=O)Cn1c(=O)oc2cc(S(=O)(=O)N3CCN(C(=O)c4ccco4)CC3)ccc21,i,94,8,15,0.098,92
CC(C)(C)NS(=O)(=O)c1ccc(OCC(=O)NCCC2=CCCCC2)cc1,i,101,-2,4,-0.27,102
CCOC(=O)c1sc(NNC(=O)c2ccc(C)cc2)nc1C,i,.,.,.,0.24,.
Cc1ccc(CNc2ccc(N3CCOCC3)cc2)s1,i,103,-49,0,-0.25,145*
Clc1ccccc1OCc1nnc2n1CCCCC2,i,.,.,.,-0.61,.
COc1ccc(/C=C/c2ccncc2)cc1,i,87,-48,19,0.48,144*
COCC(=O)Nc1ccc(C(C)C)cc1,i,103,-7,-2,0.32,107
O=C(NCc1ccco1)c1cc(-c2ccc(F)cc2)on1,i,103,-46,0,0.022,142*
COC(=O)/C=c1\[nH]c2nnc(C)n2c1=O,i,.,.,.,0.41,.
CC(C)Oc1ccc(Nc2ncnc3ccccc23)cc1,i,84,-53,24,-0.66,144*
Cc1ccccc1CNC(=O)c1cc(COc2ccc(F)cc2F)on1,i,101,-3,4,-2.2,101
Cc1cccc(C)c1Nc1nc2ccccc2o1,i,104,1,-5,-2.7,100
O=C(NC(=S)N1CCN(c2ccc([N+](=O)[O-])cc2)CC1)c1ccccc1F,.,103,-1,2,4.9,101
Clc1ccc(-c2cc3ccccc3[nH]2)cc1,i,108,-34,1,0.7,131*
Fc1ccccc1Cn1nnc(-c2ccc3c(c2)OCO3)n1,i,108,-39,-5,-0.95,136*
CCc1ccc(NC(=O)c2ccccc2SC)cc1,i,101,-33,7,-0.56,129*
Cc1ccc(C(=O)Cn2cnc3ccccc3c2=O)cc1,i,107,-35,-7,0.044,133*
Cc1ccc2cc(C=O)c(N(C)C)nc2c1,i,134*,2,-38,-0.71,98
O=C(/C=C/c1cccs1)Nc1nccs1,i,85,-37,22,-0.27,134*
SMILES,HSV augment,STAT3 act,STAT1 blocker,STAT3 blocker,KCC2 mod,STAT1 act
O=C(NCc1ccc(Cl)cc1)c1ccc(OCC2CCCO2)cc1 (stereo unspecified),i,107,-3,-6,-0.023,103
C(=N\Nc1ncnc2nc[nH]c12)/c1cccs1,i,85,-37,22,-0.011,134*
CC1=NN(c2ccccc2)C(=O)C1N=Nc1ccc(N)cc1 (stereo unspecified),i,97,2,8,0.13,98
c1ccc(CCSc2nccn2-c2ccccc2)cc1,i,109,-47,-5,.,142*
COc1cccc(NC(=O)Nc2ccc3nsnc3c2)c1,i,94,-35,12,-0.96,131*
CCc1ccc(-c2cn3nc(C)c(C)nc3n2)cc1,i,12,85*,110*,-1.1,22
Clc1ccc(Br)cc1-c1nc(-c2cccnc2)no1,.,141*,-6,-43,0.49,105
O=S(=O)(NCc1ccccc1)c1cccs1,i,97,1,9,-0.72,99
O=c1c2cc(Cl)ccc2[nH]c(=S)n1Cc1ccco1,i,107,4,-7,20*,96
O=C1NCCCC2c3cc(O)c4ccccc4c3OC12N1CCCCC1 (stereo unspecified),.,47,-6,63*,.,106
Cc1csc(SCC(=O)Nc2ccc3c(c2)OCCO3)n1,i,93,-39,13,0.29,132*
CC(C)c1ccc(C(O)P(=O)(OC2CCCCC2)OC2CCCCC2)cc1 (stereo unspecified),i,.,.,.,0.03,.
CCn1ccnc1CN(C)Cc1cn(-c2ccccc2)nc1-c1ccc(OC)cc1F,i,98,-5,6,0.15,104
Cc1cccc(NC(=O)c2ccc([N+](=O)[O-])o2)c1C,i,74,-5,36,0.38,102
CCOC(=O)/C(C#N)=C1\CCCN1CC(N)=S,i,96,-2,5,-0.19,101
O=c1c2ccccc2c(=O)n(Cc2ccccc2)n1Cc1ccccc1,i,92,9,10,-0.95,92
N/C(=N\OC(=O)COc1ccc2ccccc2c1Br)c1ccccn1,i,100,-42,6,-0.36,139*
CNC(=S)Nc1cc(C)ccc1OC(F)F,i,96,-2,10,0.52,100
C=CCN(CC=C)C(=S)NC(=O)c1ccc(OC)c(Br)c1,i,99,4,3,56*,96
O=C(Nc1cccc(N=Cc2cc(Cl)cc(Br)c2O)c1)c1ccco1,i,107,-11,-12,0.95,110
CCCOC(=S)Nc1ccccc1,i,99,2,8,2.8,98
CN1c2ccccc2Oc2nnc(Cl)cc21,i,85,0,22,0.14,99
CCNC(=S)Nc1scc(-c2ccccc2)c1C(=O)OCC,i,105,-2,-8,42*,102
Cc1ccc(/C=C/C(=O)Nc2nccs2)o1,i,100,-54,2,0.24,148*
Cc1ccc(F)c(NC(=O)/C(C#N)=C(\O)c2ccc(C(C)(C)C)cc2)c1,i,105,-29,-6,-5.6*,127
S=C(Nc1cccc(Cl)c1)Nc1ccccc1Oc1ccccc1,i,90,15,22,5.4*,87
COc1cccc(NC(=S)N/N=C2/CCCCc3ccccc32)c1,i,112,-18,-14,24*,116
COc1cc(CC(=O)OCC(=O)Nc2ccc(S(=O)(=O)N3CCCC3)cc2)cc(OC)c1OC,i,106,-1,0,.,100
